Active and inactive are the calls of the source. The rule behind the calls is not given here.
Tests used:
[1] = Cytotoxicity against human Hep3B cells after 72 hrs by MTT assay; format: functional, cell-based, Hep 3B2
Method in brief: (§1)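 MTT assay. Cells seeded at 5 × 10^3/well and grown 24 h at 37 °C in humidified 5% CO2. Compounds added at a range of concentrations in triplicate wells, with 0.1% DMSO as control, for 72 h. MTT (5 mg/mL solution) added for a further 4 h. Formazan dissolved in DMSO and absorbance read at 570 nm. IC50 derived by the Logit method.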

[2] = test system: MDA-MB-231; experiment: Cytotoxicity against human MDA-MB-231 cells after 72 hrs by MTT assay; format: functional, cell-based; conditions: MDA-MB-231, 72 h; method in brief: as §1
[3] = test system: A549; experiment: Cytotoxicity against human A549 cells after 72 hrs by MTT assay; format: functional, cell-based; conditions: A549, 72 h; method in brief: as §1
[4] = test system: HCT-116; experiment: Cytotoxicity against human HCT116 cells after 72 hrs by MTT assay; format: functional, cell-based; conditions: HCT-116, 72 h; method in brief: as §1
[5] = test system: WI-38; experiment: Cytotoxicity against human WI38 cells after 72 hrs by MTT assay; format: cell-based; conditions: WI-38, 72 h; method in brief: as §1
[6] = test system: MRC5; experiment: Cytotoxicity against human MRC5 cells after 72 hrs by MTT assay; format: cell-based; conditions: MRC5, 72 h; method in brief: as §1
[7] = Cytotoxicity against human ZR75-30 cells after 72 hrs by MTT assay; format: functional, cell-based; conditions: ZR-75-30, 72 h; method in brief: as §1
[8] = Selectivity ratio of IC50 for human MRC5 cells to IC50 for human MDA-MB-231 cells; format: ADME, cell-based; conditions: MRC5 cells versus MDA-MB-231 cells, read-out: Ratio IC50
[9] = Selectivity ratio of IC50 for human MRC5 cells to IC50 for human HCT116 cells; format: ADME, cell-based, HCT-116; conditions: MRC5 cells versus HCT116 cells, read-out: Ratio IC50
[10] = Selectivity ratio of IC50 for human MRC5 cells to IC50 for human ZR75-30 cells; format: ADME, cell-based; conditions: MRC5 cells versus ZR75-30 cells, read-out: Ratio IC50
[11] = test system: A549; experiment: Increase of ROS level in human A549 cells at 10 uM after 1 hr by fluorescence microscopic analysis; format: functional, cell-based
Method in brief: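 Cells treated with compound or DMSO for 1 h, then loaded with 10 μM DCFH-DA for 30 min at 37 °C. Washed twice with PBS and imaged at once by fluorescence microscopy. Mean fluorescence compared with control.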

[12] = test system: A549; experiment: Antitumor activity against human A549 cells xenografted in BALB/C nude mouse assessed as inhibition of tumor growth at 2 mg/kg, ip administered for 14 days; format: functional; conditions: 336 h, route intraperitoneal
[13] = test system: Mus musculus; experiment: Toxicity in human A549 cells xenografted BALB/C nude mouse assessed as reduction of body weight at 2 mg/kg, ip administered for 14 days; format: organism-based; set-up: dose 2 mg/kg, route intraperitoneal; conditions: in vivo, 336 h
Method in brief: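 Male BALB/C nude mice (18–20 g) implanted sc in the right axilla with A549 cells. Dosing began at tumor volume about 100–300 mm3 (day 17): 2 mg/kg ip daily for 14 days, in normal saline with tween-80 as solubilizer. Six mice per treatment group, eight controls. Caliper tumor volume (1/2·a·b²) and body weight recorded every 4 days. Sacrifice on days 30–33 and tumors excised.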

Row | SMILES | IC50 [1] | IC50 [2] | IC50 [3] | IC50 [4] | IC50 [5] | IC50 [6] | IC50 [7] | selectivity ratio [8] | selectivity ratio [9] | selectivity ratio [10] | Activity [11] | inhibition in vivo at 2 mg/kg [12] | Activity [13]
1 | CCC/C(=C\c1cc(OC)c(OC)c(OC)c1)C(=O)N1CCC=C(Br)C1=O | 5.54 µM | 2.36 µM | 2.63 µM | 2.14 µM | 5.02 µM | – | – | – | – | – | – | – | –
2 | CCCC/C(=C\c1cc(OC)c(OC)c(OC)c1)C(=O)N1CCC=C(Br)C1=O | 14.8 µM | 2.44 µM | 2.56 µM | 2.59 µM | 9.21 µM | – | – | – | – | – | – | – | –
3 | CCC/C(=C\c1cc(OC)c(OC)c(OC)c1)C(=O)N1CCC=C(N2CCOCC2)C1=O | – | > 100 µM | > 100 µM | > 100 µM | – | 52.5 µM | > 100 µM | – | – | – | – | – | –
4 | COc1cc(/C=C/C(=O)N2CCC=C(Cl)C2=O)cc(OC)c1OC | – | 6.71 µM | 19.8 µM | 4.28 µM | – | 14.3 µM | 4.49 µM | 2 | 2 | 2 | – | – | –
5 | CCCC/C(=C\c1cc(OC)c(OC)c(OC)c1)C(=O)N1CCC=C(Cl)C1=O | 14.8 µM | 6.55 µM | 3.78 µM | 7.53 µM | 7.93 µM | – | – | – | – | – | – | – | –
6 | CC/C(=C\c1cc(OC)c(OC)c(OC)c1)C(=O)N1CCC=C(N2CCOCC2)C1=O | – | > 100 µM | > 100 µM | > 100 µM | – | > 100 µM | > 100 µM | – | – | – | – | – | –
7 | CC/C(=C\c1cc(OC)c(OC)c(OC)c1)C(=O)N1CCC=CC1=O | – | 23.7 µM | 17.9 µM | 12.3 µM | – | 13.5 µM | 3.16 µM | – | – | – | – | – | –
8 | COc1cc(/C=C(\C)C(=O)N2CCC=CC2=O)cc(OC)c1OC | – | 11.7 µM | 23.9 µM | 10.3 µM | – | 19.4 µM | 3.32 µM | – | – | – | – | – | –
9 | COc1cc(/C=C(\C)C(=O)N2CCC=C(N3CCOCC3)C2=O)cc(OC)c1OC | – | > 100 µM | > 100 µM | > 100 µM | – | > 100 µM | > 100 µM | – | – | – | – | – | –
10 | COc1cc(/C=C/C(=O)N2CCC=C(Br)C2=O)cc(OC)c1OC | 8.09 µM | 2.73 µM | 4.79 µM | 7.12 µM | 20.7 µM | – | – | – | – | – | – | – | –
11 | COc1cc(/C=C/C(=O)N2CCC=C(N3CCOCC3)C2=O)cc(OC)c1OC | – | > 100 µM | > 100 µM | 47.2 µM | – | 56.1 µM | 52.6 µM | – | – | – | – | – | –
12 | COc1cc(/C=C/C(=O)N2CCC=CC2=O)cc(OC)c1OC [PIPLARTINE] | 69.5 µM | 8.46 µM | 22.9 µM | 6.04 µM | 26.8 µM | 35 µM | 5.86 µM | – | – | – | – | – | –
13 | CC/C(=C\c1cc(OC)c(OC)c(OC)c1)C(=O)N1CCC=C(Cl)C1=O | 19 µM | 7.27 µM | 4.06 µM | 9.17 µM | 5.48 µM | – | – | – | – | – | – | – | –
14 | COc1cc(/C=C(\C)C(=O)N2CCC=C(Br)C2=O)cc(OC)c1OC | 3.1 µM | 2.47 µM | 2.67 µM | 6.2 µM | 7.16 µM | – | – | – | – | – | – | – | –
15 | CCC/C(=C\c1cc(OC)c(OC)c(OC)c1)C(=O)N1CCC=C(Cl)C1=O | 22.4 µM | 8.13 µM | 3.81 µM | 8.08 µM | 10.4 µM | – | – | – | – | – | – | – | –
16 | CC/C(=C\c1cc(OC)c(OC)c(OC)c1)C(=O)N1CCC=C(Br)C1=O | 8.12 µM | 2.12 µM | 2.18 µM | 3.02 µM | 7.94 µM | – | – | – | – | – | – | – | –
17 | COc1cc(/C=C(\C)C(=O)N2CCC=C(Cl)C2=O)cc(OC)c1OC | 16.7 µM | 6.07 µM | 3.94 µM | 9.85 µM | 19.6 µM | – | – | – | – | – | Active | 48.6% | Non-toxic
